Experimental data taken from ChEMBL document CHEMBL4765234 (J Med Chem, 2016).
Activity calls are given as the source filed them. The rule behind the calls is not given here.

What was measured:
[1] = target: T1, Free fatty acid receptor 1 (Homo sapiens, UniProt O14842); assay: Displacement of [3H]-TAK-875 from human recombinant full-length GPR40 expressed in human HEK293 cell membrane incubated for 2 hrs by solid scintillation counting method; type: cell membranes
[2] = target: T1, Free fatty acid receptor 1; assay: Agonist activity at human recombinant full length GPR40 overexpressed in human HEK293 cells assessed as increase in intracellular calcium level measured over 3 mins by calcium 4 dye based FLIPR assay; type: functional, cell-based
Outline: (§1)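 HEK293 cells overexpressing hGPR40 (25K/well) were cultured overnight in DMEM/F12 with 0.2% FBS and geneticin. Compound was tested at 40 μM–0.1 nM final (20-point, 1% DMSO), and FLIPR fluorescence was read over 3 min.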

[3] = target: T1, Free fatty acid receptor 1; assay: Agonist activity at human recombinant full length GPR40 overexpressed in human HEK293 cells assessed as increase in intracellular calcium level measured over 3 mins by calcium 4 dye based FLIPR assay relative to 100 uM linoleic acid; type: functional, cell-based; conditions: filed as agonist; outline: as §1
[4] = target: T1, Free fatty acid receptor 1; assay: Agonist activity at human recombinant full-length Prolink-tagged GPR40 fused with EA-tagged beta-arrestin expressed in human HEK293 cells assessed as induction of beta-arrestin recruitment measured after 90 mins by beta-galactosidase based PathHunter assay; type: cell-based
Outline: (§2)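 PathHunter β-gal complementation. Cells were incubated overnight at 5000/well in medium with 1% heat-inactivated FBS. Compound was added as a 20-point 2-fold series from a top final of 100 μM (1% DMSO) for 90 min at 37 °C, followed by detection reagents and chemiluminescence read after 1 h at rt.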

[5] = target: T1, Free fatty acid receptor 1; assay: Agonist activity at human recombinant full-length Prolink-tagged GPR40 fused with EA-tagged beta-arrestin expressed in human HEK293 cells assessed as induction of beta-arrestin recruitment measured after 90 mins by beta-galactosidase based PathHunter assay relative to control; type: cell-based; conditions: filed as agonist; outline: as §2
[6] = target: Free fatty acid receptor 1 (Mus musculus, UniProt Q76JU9); assay: Agonist activity at Prolink-tagged mouse GPR40 fused with EA-tagged beta-arrestin expressed in human U2OS cells assessed as induction of beta-arrestin recruitment measured after 90 mins by beta-galactosidase based PathHunter assay; type: cell-based; outline: as §2
[7] = target: Free fatty acid receptor 1 (Mus musculus) (UniProt Q76JU9); assay: Agonist activity at Prolink-tagged mouse GPR40 fused with EA-tagged beta-arrestin expressed in human U2OS cells assessed as induction of beta-arrestin recruitment measured after 90 mins by beta-galactosidase based PathHunter assay relative to control; type: cell-based; conditions: filed as agonist; outline: as §2
[8] = target: Free fatty acid receptor 1 (Rattus norvegicus, UniProt Q8K3T4); assay: Agonist activity at Prolink-tagged rat GPR40 fused with EA-tagged beta-arrestin expressed in human U2OS cells assessed as induction of beta-arrestin recruitment measured after 90 mins by beta-galactosidase based PathHunter assay; type: cell-based; outline: as §2
[9] = target: Free fatty acid receptor 1 (Rattus norvegicus) (UniProt Q8K3T4); assay: Agonist activity at Prolink-tagged rat GPR40 fused with EA-tagged beta-arrestin expressed in human U2OS cells assessed as induction of beta-arrestin recruitment measured after 90 mins by beta-galactosidase based PathHunter assay relative to control; type: cell-based; conditions: filed as agonist; outline: as §2
[10] = target: T1, Free fatty acid receptor 1; assay: Agonist activity at human recombinant full length GPR40 overexpressed in human HEK293 cells assessed as increase in inositol phosphate accumulation in presence of terbium cryptate-labeled anti IP1/d2-labelled IP1 measured after 120 mins by HTRF assay; type: functional, cell-based
Outline: (§3)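 HEK293 hGPR40 cells (20K/well) were cultured overnight, washed, and held in IP1 stimulation buffer. IP-1 was measured by competitive HTRF immunoassay with terbium cryptate anti-IP1 mAb and d2-labelled IP1.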

[11] = target: T1, Free fatty acid receptor 1; assay: Agonist activity at human recombinant full length GPR40 overexpressed in human HEK293 cells assessed as increase in inositol phosphate accumulation in presence of terbium cryptate-labeled anti IP1/d2-labelled IP1 measured after 120 mins by HTRF assay relative to AMG837; type: functional, cell-based; conditions: filed as agonist; outline: as §3
[12] = Protein binding in plasma (unknown origin) by equilibrium dialysis method; type: ADME, cell-free; conditions: human, read-out: PPB
Outline: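 Plasma protein binding measured by equilibrium dialysis.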

[13] = target: T2, Peroxisome proliferator-activated receptor alpha (Homo sapiens) (UniProt Q07869); assay: Displacement of [3H]-[…] from PPARalpha (unknown origin) expressed in baculovirus infected Sf9 insect cells upto 30 uM measured after 10 hrs by microbeta scintillation counting analysis; conditions: dose microM <=30, time 10.0 hrs
T2 sequence (whole entry): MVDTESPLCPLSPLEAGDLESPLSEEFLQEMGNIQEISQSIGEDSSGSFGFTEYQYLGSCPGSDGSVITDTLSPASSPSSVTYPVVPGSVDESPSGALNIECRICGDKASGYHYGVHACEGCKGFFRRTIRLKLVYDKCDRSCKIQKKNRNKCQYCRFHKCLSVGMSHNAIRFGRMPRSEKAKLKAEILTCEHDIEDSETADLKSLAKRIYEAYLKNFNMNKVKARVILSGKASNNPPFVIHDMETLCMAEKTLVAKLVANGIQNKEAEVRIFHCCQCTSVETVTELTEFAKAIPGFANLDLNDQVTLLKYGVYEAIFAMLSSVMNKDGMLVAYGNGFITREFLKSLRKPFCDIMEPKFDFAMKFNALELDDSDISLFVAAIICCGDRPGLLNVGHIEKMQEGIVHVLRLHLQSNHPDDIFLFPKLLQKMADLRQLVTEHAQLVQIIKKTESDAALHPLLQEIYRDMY
Outline: (§4)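 Scintillation proximity assay. Sf9 lysates with baculovirus-expressed PPARα (0.3 μg), PPARδ (0.5 μg) or PPARγ (1.25 μg), each with RXRα, were bound via biotinylated DR2 oligo (0.126 nM) to streptavidin yttrium silicate beads. Buffer was HEPES pH 7.8 with KCl, MgCl2, DTT, CHAPS, 14% glycerol and salmon sperm DNA. A 3H reference agonist ligand was used, with 11 compound concentrations, for 10 h. Nonspecific binding was defined with 10000 nM unlabeled reference. Ki was derived from IC50.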

[14] = target: T3, Peroxisome proliferator-activated receptor delta (Homo sapiens) (UniProt Q03181); assay: Displacement of [3H]-[…] from PPARdelta (unknown origin) expressed in baculovirus infected Sf9 insect cells upto 30 uM measured after 10 hrs by microbeta scintillation counting analysis; conditions: dose microM <=30, time 10.0 hrs; outline: as §4
T3 sequence (whole entry): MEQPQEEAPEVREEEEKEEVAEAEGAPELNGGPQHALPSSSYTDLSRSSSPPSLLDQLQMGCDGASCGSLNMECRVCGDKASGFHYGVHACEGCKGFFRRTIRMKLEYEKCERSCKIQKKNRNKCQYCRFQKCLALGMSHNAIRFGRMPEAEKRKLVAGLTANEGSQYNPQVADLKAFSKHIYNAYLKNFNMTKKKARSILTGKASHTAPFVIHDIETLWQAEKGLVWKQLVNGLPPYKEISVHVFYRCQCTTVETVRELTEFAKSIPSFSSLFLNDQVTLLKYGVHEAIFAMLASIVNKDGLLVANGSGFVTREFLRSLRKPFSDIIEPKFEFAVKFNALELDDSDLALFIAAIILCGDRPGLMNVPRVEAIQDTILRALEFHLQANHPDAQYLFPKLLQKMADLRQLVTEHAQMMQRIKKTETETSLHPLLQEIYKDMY

[15] = target: T4, Peroxisome proliferator-activated receptor gamma (Homo sapiens) (UniProt P37231); assay: Displacement of [3H]-[…] from PPARgamma (unknown origin) expressed in baculovirus infected Sf9 insect cells upto 30 uM measured after 10 hrs by microbeta scintillation counting analysis; conditions: dose microM <=30, time 10.0 hrs; outline: as §4
T4 sequence (whole entry): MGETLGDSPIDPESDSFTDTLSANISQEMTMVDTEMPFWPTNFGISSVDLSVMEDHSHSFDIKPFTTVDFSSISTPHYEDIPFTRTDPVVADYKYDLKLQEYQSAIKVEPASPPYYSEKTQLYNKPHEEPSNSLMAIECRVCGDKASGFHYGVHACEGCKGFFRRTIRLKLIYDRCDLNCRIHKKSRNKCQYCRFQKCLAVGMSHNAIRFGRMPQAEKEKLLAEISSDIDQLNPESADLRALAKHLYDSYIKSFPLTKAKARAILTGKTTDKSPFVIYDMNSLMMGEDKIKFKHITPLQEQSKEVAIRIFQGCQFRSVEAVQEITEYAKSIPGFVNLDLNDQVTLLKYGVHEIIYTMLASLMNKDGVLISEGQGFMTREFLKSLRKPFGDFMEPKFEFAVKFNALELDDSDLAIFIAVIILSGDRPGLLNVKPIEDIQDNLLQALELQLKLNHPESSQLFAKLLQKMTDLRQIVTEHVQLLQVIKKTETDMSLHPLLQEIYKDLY

T1 sequence (O14842 whole entry): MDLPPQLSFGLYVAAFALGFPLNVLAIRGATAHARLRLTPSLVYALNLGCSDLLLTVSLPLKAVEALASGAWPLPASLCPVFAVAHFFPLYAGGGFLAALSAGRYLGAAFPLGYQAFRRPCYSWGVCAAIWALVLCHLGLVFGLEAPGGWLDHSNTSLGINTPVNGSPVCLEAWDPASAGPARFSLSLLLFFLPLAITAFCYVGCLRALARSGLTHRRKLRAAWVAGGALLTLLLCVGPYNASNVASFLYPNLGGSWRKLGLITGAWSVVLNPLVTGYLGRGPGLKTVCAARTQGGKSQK
Chain of Free fatty acid receptor 1 (Rattus norvegicus, UniProt Q8K3T4) (Q8K3T4 whole entry, the tested form may be a part): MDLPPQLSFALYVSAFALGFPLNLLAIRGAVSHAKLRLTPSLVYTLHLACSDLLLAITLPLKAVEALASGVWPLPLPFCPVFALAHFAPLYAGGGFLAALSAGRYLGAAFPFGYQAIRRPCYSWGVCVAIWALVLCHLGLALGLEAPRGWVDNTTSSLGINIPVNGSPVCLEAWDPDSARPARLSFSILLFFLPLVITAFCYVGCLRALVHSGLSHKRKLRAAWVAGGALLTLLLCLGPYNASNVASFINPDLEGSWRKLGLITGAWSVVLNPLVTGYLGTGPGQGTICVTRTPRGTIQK
Chain of Free fatty acid receptor 1 (Rattus norvegicus) (Q8K3T4 whole entry, the tested form may be a part): as above
Chain of Free fatty acid receptor 1 (Mus musculus) (Q76JU9 whole entry, the tested form may be a part): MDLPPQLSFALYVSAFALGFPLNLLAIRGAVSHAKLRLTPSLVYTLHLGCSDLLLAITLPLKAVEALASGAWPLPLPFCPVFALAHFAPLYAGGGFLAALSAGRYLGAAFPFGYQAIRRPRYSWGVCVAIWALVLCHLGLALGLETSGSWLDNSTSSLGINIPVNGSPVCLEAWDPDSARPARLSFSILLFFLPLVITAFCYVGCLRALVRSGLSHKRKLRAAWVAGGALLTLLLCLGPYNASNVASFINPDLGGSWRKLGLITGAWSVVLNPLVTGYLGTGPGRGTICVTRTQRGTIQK
Chain of Free fatty acid receptor 1 (Mus musculus, UniProt Q76JU9) (Q76JU9 whole entry, the tested form may be a part): as above

Row | SMILES | Ki [1] [nM] | EC50 [2] [nM] | Emax [3] [%] | EC50 [4] [nM] | Emax [5] [%] | EC50 [6] [nM] | Emax [7] [%] | EC50 [8] [nM] | Emax [9] [%] | EC50 [10] [nM] | Emax [11] [%] | fraction unbound [12] | Activity [13] | Activity [14] | Activity [15]
1 | CC#C[C@@H](CC(=O)O)c1ccc(OCc2ccc(CN3CCC4(CC3)CN(C)c3ccc(C(F)(F)F)cc34)cc2)cc1 | 2.7 | 14 | 42 | 2.9 | 139 | 0.5 | 158 | 0.59 | 154 | 4.7 | 275 | < 0.01 | inactive | inactive | inactive
2 | CC#C[C@@H](CC(=O)O)c1ccc(OCc2ccc(CN3CCC4(C=Cc5ccccc54)CC3)c(Cl)c2)cc1 | 1.5 | 32 | 47 | 3.3 | 150 | 0.83 | 149 | 1 | 161 | 4.9 | 193 | < 0.01 | inactive | inactive | inactive
3 | CC#C[C@@H](CC(=O)O)c1ccc(OCc2ccc(CN3CCC4(CC3)CN(c3ccccc3)c3ccccc34)cc2)cc1 | 1.5 | 21 | 53 | 1.5 | 116 | 0.62 | 130 | 0.83 | 132 | 2.1 | 226 | < 0.01 | inactive | inactive | inactive
4 | CC#C[C@@H](CC(=O)O)c1ccc(OCc2ccc(CN3CCC4(CC3)CN(C)c3c(Cl)cccc34)cc2)cc1 | 3.5 | 17 | 42 | 3.3 | 147 | 0.59 | 141 | 0.89 | 138 | 11 | 378 | < 0.01 | inactive | inactive | inactive
5 | O=C(O)CCc1ccc(OCc2ccc(CN3CCC4(C=Cc5ccccc54)CC3)cc2)cc1Cl | 200 | 140 | 59 | 740 | 133 | 110 | 116 | 540 | 108 | 86 | 265 | < 0.01 | inactive | inactive | inactive
6 | CC#C[C@@H](CC(=O)O)c1ccc(OCc2ccc(CN3CCC4(C=Cc5ccccc54)CC3)c(C)c2)cc1 | 1.3 | 23 | 47 | 1.7 | 150 | 0.42 | 147 | 0.54 | 146 | 4.2 | 206 | < 0.01 | inactive | inactive | inactive
7 | CC#C[C@@H](CC(=O)O)c1ccc(OCc2ccc(CN3CCC4(CC3)CN(C(C)C)c3ccccc34)cc2)cc1 | 4.1 | 24 | 46 | 8.2 | 133 | 1.2 | 143 | 2.1 | 139 | 11 | 343 | < 0.01 | inactive | inactive | inactive
8 | CC#C[C@@H](CC(=O)O)c1ccc(OCc2ccc(CN3CCC4(CC3)CN(C)c3ccc(C)cc34)cc2)cc1 | 14 | 61 | 60 | 25 | 121 | 2 | 145 | 4.6 | 138 | 3.5 | 231 | < 0.01 | inactive | inactive | inactive
9 | CC#C[C@@H](CC(=O)O)c1ccc(OCc2ccc(CN3CCC4(C=Cc5ccccc54)CC3)c(C(F)(F)F)c2)cc1 | 1.1 | 20 | 55 | 1.1 | 132 | 0.83 | 146 | 1.1 | 135 | 1.9 | 255 | < 0.01 | inactive | inactive | inactive
10 | CC#C[C@H](CC(=O)O)c1ccc(OCc2ccc(CN3CCC4(C=Cc5ccccc54)CC3)cc2)cc1F | 410 | 440 | 61 | 680 | 102 | 120 | 113 | 420 | 112 | 190 | 160 | < 0.01 | inactive | inactive | inactive
